From ChEMBL document CHEMBL1157421, “Tenacigenin B derivatives reverse P-glycoprotein-mediated multidrug resistance inHepG2/Dox cells” (J Nat Prod, 2008)

Experiments:
[1] = Growth inhibition of multidrug resistant human HepG2/Dox cells after 72 hrs by SRB assay; assay type: functional, cell-based
How it was run: (§1)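 SRB growth assay giving IC50 values from at least three repeat experiments, reported as mean ± SD. HepG2/Dox is a doxorubicin-selected Pgp-overexpressing subline kept in 1.2 µM doxorubicin and grown drug-free for at least 7 days before use. Both lines grown in RPMI 1640 with 10% FBS at 37 °C, 5% CO2.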

[2] = test system: HepG2; experiment: Growth inhibition of human HepG2 cells after 72 hrs by SRB assay; assay type: functional, cell-based; settings: HepG2, 72 h; how it was run: as §1
[3] = test system: HepG2; experiment: Reversal of P-glycoprotein-mediated drug resistance in human HepG2 cells assessed as increase in sensitivity at 39.2 uM in presence of puromycin; assay type: cell-based
How it was run: (§2)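 Resistance reversal by SRB assay. IC50s of doxorubicin, vinblastine, puromycin or paclitaxel were measured with or without modulator, with modulator alone as negative control and verapamil as positive control. Fold sensitization is the ratio of drug IC50 without modulator to drug IC50 with it. HepG2/Dox cells were kept drug-free for at least 7 days before use. Assays were run at least three times (mean ± SD).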

[4] = test system: HepG2/Dox; experiment: Reversal of P-glycoprotein-mediated multidrug resistance in human HepG2/Dox cells assessed as increase in sensitivity at 19.6 uM in presence of doxorubicin; assay type: cell-based; how it was run: as §2
[5] = test system: HepG2/Dox; experiment: Reversal of P-glycoprotein-mediated multidrug resistance in human HepG2/Dox cells assessed as increase in sensitivity at 19.6 uM in presence of paclitaxel; assay type: cell-based; how it was run: as §2
[6] = test system: HepG2; experiment: Reversal of P-glycoprotein-mediated drug resistance in human HepG2 cells assessed as increase in sensitivity at 39.2 uM in presence of vinblastine; assay type: cell-based; how it was run: as §2
[7] = Growth inhibition of multidrug resistant human HepG2/Dox cells at 80 uM; assay type: functional
How it was run: (§3)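 SRB growth assay. HepG2 and HepG2/Dox cells were grown in RPMI 1640 with 10% FBS at 37 °C and 5% CO2; resistant cells were kept drug-free for at least 7 days before use. IC50 was taken from the SRB assay, with at least three repeats, reported as mean ± SD.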

[8] = test system: HepG2; experiment: Growth inhibition of doxorubicin-sensitive human HepG2 cells at 80 uM; assay type: functional; how it was run: as §3
[9] = test system: HepG2/Dox; experiment: Reversal of P-glycoprotein-mediated multidrug resistance in human HepG2/Dox cells assessed as increase in sensitivity at 19.6 uM in presence of puromycin; assay type: cell-based; how it was run: as §2
[10] = test system: HepG2/Dox; experiment: Reversal of P-glycoprotein-mediated multidrug resistance in human HepG2/Dox cells assessed as increase in sensitivity at 39.2 uM in presence of paclitaxel; assay type: cell-based; how it was run: as §2
[11] = test system: HepG2/Dox; experiment: Reversal of P-glycoprotein-mediated multidrug resistance in human HepG2/Dox cells assessed as increase in sensitivity at 19.6 uM in presence of vinblastine; assay type: cell-based; how it was run: as §2
[12] = test system: HepG2; experiment: Reversal of P-glycoprotein-mediated drug resistance in human HepG2 cells assessed as increase in sensitivity at 39.2 uM in presence of paclitaxel; assay type: cell-based; how it was run: as §2
[13] = test system: HepG2; experiment: Reversal of P-glycoprotein-mediated drug resistance in human HepG2 cells assessed as increase in sensitivity at 39.2 uM in presence of doxorubicin; assay type: cell-based; how it was run: as §2
[14] = test system: HepG2/Dox; experiment: Reversal of P-glycoprotein-mediated multidrug resistance in human HepG2/Dox cells assessed as increase in sensitivity at 39.2 uM in presence of puromycin; assay type: cell-based; how it was run: as §2
[15] = test system: HepG2/Dox; experiment: Reversal of P-glycoprotein-mediated multidrug resistance in human HepG2/Dox cells assessed as increase in sensitivity at 39.2 uM in presence of doxorubicin; assay type: cell-based; how it was run: as §2
[16] = test system: HepG2/Dox; experiment: Reversal of P-glycoprotein-mediated multidrug resistance in human HepG2/Dox cells assessed as increase in sensitivity at 39.2 uM in presence of vinblastine; assay type: cell-based; how it was run: as §2
[17] = test system: HepG2; experiment: Cell cycle arrest in human HepG2 cells assessed as accumulation in S phase at 0.2 uM; assay type: functional
How it was run: (§4)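 Cells seeded at about 2 × 10^5 per dish and left overnight, then exposed to drug for 48 h. Collected, washed in PBS, fixed in 70% EtOH at -20 °C overnight, treated with RNase A (100 µg/mL) at 37 °C for 30 min, stained with propidium iodide (40 µg/mL final) at room temperature, and phase distribution read by flow cytometry.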

[18] = Cell cycle arrest in multidrug resistant human HepG2/Dox cells assessed as accumulation in G0/G1 phase at 1 uM; assay type: functional, cell-based
How it was run: (§5)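 Flow-cytometric cell-cycle profiling. About 2 × 10^5 cells were seeded per dish and left overnight, then exposed to medium with or without drug for 48 h. Cells were fixed in 70% EtOH at -20 °C overnight and treated with RNase A (100 µg/mL, 37 °C, 30 min). They were then stained with propidium iodide (40 µg/mL final) at room temperature for 5-10 min and read on a FACSCalibur.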

[19] = test system: HepG2; experiment: Cell cycle arrest in human HepG2 cells assessed as accumulation in G0/G1 phase at 0.2 uM; assay type: functional; how it was run: as §4
[20] = Cell cycle arrest in multidrug resistant human HepG2/Dox cells assessed as accumulation in subG1 phase at 50 uM; assay type: functional, cell-based; how it was run: as §5
[21] = Cell cycle arrest in multidrug resistant human HepG2/Dox cells assessed as accumulation in G0/G1 phase at 10 uM; assay type: functional, cell-based; how it was run: as §5
[22] = Cell cycle arrest in multidrug resistant human HepG2/Dox cells assessed as accumulation in G2/M phase at 1 uM; assay type: functional, cell-based; how it was run: as §5
[23] = Cell cycle arrest in multidrug resistant human HepG2/Dox cells assessed as accumulation in G2/M phase at 10 uM; assay type: functional, cell-based; how it was run: as §5
[24] = Cell cycle arrest in multidrug resistant human HepG2/Dox cells assessed as accumulation in S phase at 10 uM; assay type: functional, cell-based; how it was run: as §5
[25] = Cell cycle arrest in multidrug resistant human HepG2/Dox cells assessed as accumulation in S phase at 50 uM; assay type: functional, cell-based; how it was run: as §5
[26] = Cell cycle arrest in multidrug resistant human HepG2/Dox cells assessed as accumulation in subG1 phase at 1 uM; assay type: functional, cell-based; how it was run: as §5
[27] = test system: HepG2; experiment: Cell cycle arrest in human HepG2 cells assessed as accumulation in G2/M phase at 0.2 uM; assay type: functional; how it was run: as §4
[28] = Cell cycle arrest in multidrug resistant human HepG2/Dox cells assessed as accumulation in subG1 phase at 10 uM; assay type: functional, cell-based; how it was run: as §5
[29] = Cell cycle arrest in multidrug resistant human HepG2/Dox cells assessed as accumulation in G2/M phase at 50 uM; assay type: functional, cell-based; how it was run: as §5
[30] = Cell cycle arrest in multidrug resistant human HepG2/Dox cells assessed as accumulation in S phase at 1 uM; assay type: functional, cell-based; how it was run: as §5
[31] = test system: HepG2; experiment: Cell cycle arrest in human HepG2 cells assessed as accumulation in subG1 phase at 0.2 uM; assay type: functional; how it was run: as §4
[32] = Cell cycle arrest in multidrug resistant human HepG2/Dox cells assessed as accumulation in G0/G1 phase at 50 uM; assay type: functional, cell-based; how it was run: as §5

CC(=O)O[C@H]1C(=O)[C@@]2(C)[C@H]([C@H](OC(=O)c3ccccc3)[C@]3(O)C[C@H](OC(=O)[C@H](O)[C@@H](NC(=O)c4ccccc4)c4ccccc4)C(C)=C1C3(C)C)[C@]1(OC(C)=O)CO[C@@H]1C[C@@H]2O [PACLITAXEL]
IC50 [1]: 1.4 µM
IC50 [2]: 5.9 nM

CC(=O)O[C@@H]1[C@@H](OC(=O)c2ccccc2)[C@@H]2[C@@]3(C)CC[C@H](O)C[C@@H]3CC[C@]23O[C@@]32CC[C@@H](C(C)=O)[C@@]12C [11ALPHA-O-BENZOYL-12BETA-O-ACETYLTENACIGENIN B]
Ratio IC50 [3]: 1
Ratio IC50 [4]: 10.1
Ratio IC50 [5]: 42.4
Ratio IC50 [6]: 0.9
inhibition at 80 µM [7]: 50%
inhibition at 80 µM [8]: 50%
Ratio IC50 [9]: 8.1
Ratio IC50 [10]: 326
Ratio IC50 [11]: 13
Ratio IC50 [12]: 1
Ratio IC50 [13]: 1.2
Ratio IC50 [14]: 15.5
Ratio IC50 [15]: 15.6
Ratio IC50 [16]: 53.1

CC[C@]1(O)C[C@@H]2CN(CCc3c([nH]c4ccccc34)[C@@](C(=O)OC)(c3cc4c(cc3OC)N(C)[C@H]3[C@@](O)(C(=O)OC)[C@H](OC(C)=O)[C@]5(CC)C=CCN6CC[C@]43[C@@H]65)C2)C1 [VINBLASTINE]
IC50 [1]: 0.26 µM
IC50 [2]: 0.26 nM

COc1cccc2c1C(=O)c1c(O)c3c(c(O)c1C2=O)C[C@@](O)(C(=O)CO)C[C@@H]3O[C@H]1C[C@H](N)[C@H](O)[C@H](C)O1 [DOXORUBICIN]
Activity [17]: 8.9%
Activity [18]: 51.3%
Activity [19]: 4.9%
Activity [20]: 4.9%
Activity [21]: 24.8%
Activity [22]: 33.5%
Activity [23]: 60.8%
Activity [24]: 6.9%
Activity [25]: 5.6%
IC50 [1]: 8.6 µM
Activity [26]: 2.4%
Activity [27]: 76.6%
IC50 [2]: 170 nM
Activity [28]: 3.4%
Activity [29]: 73.4%
Activity [30]: 7.7%
Activity [31]: 0.9%
Activity [32]: 12%

COc1ccc(C[C@H](N)C(=O)N[C@H]2[C@@H](O)[C@H](n3cnc4c(N(C)C)ncnc43)O[C@@H]2CO)cc1 [PUROMYCIN]
IC50 [1]: 20.2 µM
IC50 [2]: 210 nM
